Shown are actives, neighbours in structure and some others; about 0.72% of the full set was active somewhere.
hIAP act = increases human intestinal alkaline phosphatase activity; P09923; purified human IAP, CDP-Star luminescence, 30 min; hits give high values; 1 = vehicle-only enzyme, 0 = enzyme-free background; activation factor at 10 µM; hit rate 0.16% among 330,000;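 active = activation factor of the enzyme at least 2-fold when tested at 20 µM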
Target sequence (P09923 whole entry, looked up): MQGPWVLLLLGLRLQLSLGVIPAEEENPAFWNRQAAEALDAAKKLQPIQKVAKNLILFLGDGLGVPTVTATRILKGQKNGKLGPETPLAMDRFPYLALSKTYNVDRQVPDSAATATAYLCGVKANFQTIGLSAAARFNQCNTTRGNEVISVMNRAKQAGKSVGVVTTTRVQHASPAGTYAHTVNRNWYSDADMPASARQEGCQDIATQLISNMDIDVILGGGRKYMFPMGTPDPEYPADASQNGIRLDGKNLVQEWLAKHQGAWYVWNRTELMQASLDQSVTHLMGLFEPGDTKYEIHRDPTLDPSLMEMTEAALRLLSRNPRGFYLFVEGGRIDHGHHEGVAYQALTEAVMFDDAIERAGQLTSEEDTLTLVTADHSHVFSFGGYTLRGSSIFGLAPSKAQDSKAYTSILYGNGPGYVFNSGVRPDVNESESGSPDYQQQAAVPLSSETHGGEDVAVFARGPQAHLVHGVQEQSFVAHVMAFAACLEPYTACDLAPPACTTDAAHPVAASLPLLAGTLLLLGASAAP
hIAP block = human IAP inhibition; P09923; purified IAP, CDP-Star luminescence, 30 min; inhibition, % at 10 µM; AID 2544; hit rate 0.12% among 330,000;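 active = inhibition reaching a set limit with compound at 10 µM in the primary screen, cut at about 35% in these data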
mIAP act = mouse IAP activation | muIAP, CDP-Star luminescence, 30 min; hits give high values; 1 = vehicle-only enzyme signal, 0 = enzyme-free wells | activation factor at 10 µM | hit rate 0.24% among 330,000 | AID 2805;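 active = activation factor of at least 2 at 20 µM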
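System: Mouse IAP enzyme | Also added: CDP-Star substrate | Dosing: Compounds dispensed in DMSO | Schedule: 30 min enzyme-substrate-compound incubation at room temperature | Technique: Chemiluminescence readout | Control set: DMSO-only wells and no-enzyme negative control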
mIAP inh = blocks mouse intestinal alkaline phosphatase; purified mouse IAP, CDP-Star luminescence, 30 min; inhibition, % at 10 µM; hit rate 0.2% among 330,000; AID 2806;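 active = inhibition of at least 40% at 10 µM in the primary screen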
bIAP inh = intestinal alkaline phosphatase (bovine) inhibition; purified bovine IAP, CDP-star luminescence, 30 min; inhibition, % at 20 µM; 190,000 tested, under 10 active; AID 1019;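 active = over 50% inhibition of intestinal alkaline phosphatase at 20 µM in the single-dose screen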
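Assay system – bovine IAP enzyme · Quantity – bovine IAP at 1/65,000,000 final dilution · Detection – CDP-star luminescence signal · Times – 30 min reaction at room temperature · Also added – CDP-star substrate at 30 µM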
bIAP act = increases bovine intestinal alkaline phosphatase activity; purified bovine IAP, CDP-star luminescence, 30 min; hits give high values; fold of DMSO-control signal, blank-subtracted; activation factor at 20 µM; hit rate 0.17% among 200,000; AID 1016;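 active = activation factor of 2 or more at 20 µM, a signal rise over negative controls twice the positive control's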
hIAP act conf = human IAP activation confirmation | activation (%Activity, negative = activation), % at 8.3 µM | shares compounds with hIAP act | purified IAP, CDP-Star luminescence, 30 min; hits give low values | AID 434926 | hit rate 10% among 880;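 active = at least twofold enzyme activation in any of six single-dose repeats, which the averaged readout prints as negative percent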
Of the large screens only hits and unclear results are named; the others gave an inactive call (follow-up assays come after a bar, where shown).

COc1ccc(/C=C(\C#N)C(=O)Nc2cccc3ncccc23)cc1OC	none (no result: bIAP inh, bIAP act)
O=C(Cn1ccnc1)c1ccc(O)c(O)c1	hIAP block 40.6 (no result: bIAP inh, bIAP act) | hIAP act conf inactive
COc1cccc(-c2csc(NC(=O)C3CC3)n2)c1	none
Cc1cc(OCC(=O)Nc2cccc(S(=O)(=O)N3CCCC3)c2)ccc1Cl	none (no result: bIAP inh, bIAP act)
CC1=NN(c2ccc(C)cc2)C(=O)/C1=C/c1ccc(-c2cc([N+](=O)[O-])ccc2O)o1	none (no result: bIAP inh, bIAP act)
Cc1ccc(CN(C)c2ccc(S(=O)(=O)N3CCCC3)cn2)cc1	hIAP block 36 (no result: bIAP inh, bIAP act) | hIAP act conf inactive
CCOc1cccc(/C=N/NC(=O)c2cc(-c3cccn3C)n[nH]2)c1O	hIAP act 2.6 | hIAP act conf inactive
Cc1ccc(OCCNS(=O)(=O)c2ccc(N3CCCC3=O)cc2)cc1C	none
O=C(CCNS(=O)(=O)c1ccccc1C(F)(F)F)NNC(=O)c1csc(N2CCOCC2)n1	hIAP act 2.1 (no result: bIAP inh, bIAP act) | hIAP act conf inactive
O=C(Cc1ccc(Cl)c(Cl)c1)NNC(=S)NCC1CCCO1 (stereo unspecified)	hIAP act 2.07 (no result: bIAP inh, bIAP act) | hIAP act conf -97.6
Cc1ccc(NC(=S)NCCC2=CCCCC2)cc1	none
NC1=NCC(O)=C1c1nc2ccccc2[nH]1	hIAP act 2 | hIAP act conf inactive
Cc1ccc(N(CC(O)CN2C(=O)NC(C)(C)C2=O)S(=O)(=O)c2ccc([N+](=O)[O-])cc2)cc1 (stereo unspecified)	hIAP block 39 (no result: bIAP inh, bIAP act) | hIAP act conf inactive
COc1ccc(C(=O)NC(=S)NNC(=O)c2ccccc2O)cc1	hIAP act 2.34 (no result: bIAP inh, bIAP act) | hIAP act conf inactive
CC(C)N(C(=O)CSc1nnc(-c2ccc3c(c2)OCO3)n1C)C(C)C	none
COc1ccc(NC(=O)C2CCN(Cc3cnn(-c4ccccc4)c3-n3cccc3)CC2)cc1OC	hIAP act 2, bIAP act 3.3 | hIAP act conf inactive
O=C(NCCS(=O)(=O)N1CCN(c2cccc(Cl)c2)CC1)c1cc(=O)c2ccccc2o1	hIAP block 39 (no result: bIAP inh, bIAP act) | hIAP act conf inactive
COCCN(C(=O)Cc1cccs1)C(C(=O)NC1CCCC1)c1ccc(OC)c(OC)c1 (stereo unspecified)	none
COc1cc(/C=C2\SC(=S)N(NC(=O)c3ccccc3O)C2=O)ccc1O	none (no result: bIAP inh, bIAP act)
COc1ccc(-c2nc3ccc(C)cc3c(=O)o2)cc1OC	none (no result: bIAP inh, bIAP act)
CN1CCN(C(=O)c2ccc3c(c2)OCCO3)CC1	hIAP block 37 | hIAP act conf inactive
COc1ccc(NC(=O)Nc2cccc3c2O[C@H](CN(C)S(=O)(=O)c2ccc(OC)cc2)[C@@H](C)CN([C@H](C)CO)C3=O)cc1	none (no result: bIAP inh, bIAP act)
Cc1csc(NC(=O)CCCC(=O)c2ccccc2)n1	none (no result: bIAP inh, bIAP act)
Cc1ccc(NC(=S)NCCN(C2CCCCC2)C2CCCC2)cc1	none (no result: bIAP inh)
CCc1ccccc1NC(=O)NC1CC2CCC(C1)N2Cc1cccs1 (stereo unspecified)	none
O=C(NNC(=S)NC(=O)c1ccccc1[N+](=O)[O-])c1ccccc1O	hIAP act 2.4 | hIAP act conf inactive
CN(C)c1ccc(NC(=O)Nc2csc3ccccc23)cc1	none (no result: bIAP inh, bIAP act) | hIAP act conf inactive
O=C(Cc1ccccc1)NNC(=S)Nc1ccc(Cl)cc1	hIAP act 2.1 | hIAP act conf inactive
Cn1cc(/C=C(\NC(=O)c2ccccc2Cl)C(=O)NCCN2CCOCC2)c2ccccc21	hIAP block 38 (no result: bIAP inh, bIAP act) | hIAP act conf inactive
COc1cccc(/C=N/NC(=O)CNC(=O)c2ccncc2)c1O	hIAP act 2.2 (no result: bIAP inh, bIAP act) | hIAP act conf inactive
NC(=O)c1ccc(SCC(=O)OCC(=O)NC2CCCCCCC2)c([N+](=O)[O-])c1	none (no result: bIAP inh, bIAP act)
CC(C)CC(=O)Nc1ccc(C(=O)NNC(=S)NC(=O)C2CCCCC2)cc1	hIAP act 2.62 | hIAP act conf inactive
O=C(NN1C(=O)/C(=C/c2ccc(O)cc2)SC1=S)c1cccc(O)c1	hIAP block 37 (no result: bIAP inh, bIAP act) | hIAP act conf inactive
CCOC(=O)c1ccc(NC(=S)NCCc2ccccc2)cc1	none
CC(C)(C)N(Cc1ccccc1)C(=O)COC(=O)c1ccc(S(=O)(=O)N2CCOCC2)cc1	none (no result: bIAP inh, bIAP act)
N#CCN1C(=S)N=C(Nc2cccc(Cl)c2)C12CCCCC2	hIAP act 2.1 | hIAP act conf -55
COc1cc(Cl)ccc1OCc1cc(C(=O)N2CCCCCCC2)no1	hIAP block 39 (no result: bIAP inh, bIAP act) | hIAP act conf inactive
Cc1ccc(C(=O)N(Cc2cccs2)C2CCS(=O)(=O)C2)cc1 (stereo unspecified)	hIAP block 41.8 (no result: bIAP inh, bIAP act) | hIAP act conf inactive
O=C(CN1CCCC1)Nc1ccc(F)cc1	none
COC(=O)c1cccc(NC(=S)NCCC2=CCCCC2)c1	none
Cc1c(/C=N/NC(=O)c2cc(Br)ccc2O)c(=O)n(C)c(=O)n1C	hIAP act 2.15 (no result: bIAP inh, bIAP act) | hIAP act conf inactive
Cc1noc(-c2ccccc2)c1NC(=O)Nc1ccccc1	none (no result: bIAP inh, bIAP act)
Oc1ccc(-c2csc(-c3cccnc3)n2)cc1O	hIAP block 41 (no result: bIAP inh, bIAP act) | hIAP act conf inactive
CC1CCCN(C(C(=O)Nc2ccc3c(c2)OCCO3)c2ccccc2)C1 (stereo unspecified)	none
COc1ccc(CCNC(=O)c2ccc(CNc3c(N4CCOCC4)c(=O)c3=O)cc2)cc1OC	none
CC1CCN(c2ccc(-c3ccc(NC(=O)C(F)(F)F)cc3)nn2)CC1	none (no result: bIAP inh, bIAP act)
Cn1c(C(=O)N2CCCC(C(=O)NCc3cccs3)C2)cc2sccc21 (stereo unspecified)	hIAP block 38 | hIAP act conf inactive
Cc1nc(S/C(=C/c2ccc(-c3ccc(Cl)cc3)o2)C(=O)O)n[nH]1	hIAP act 2.2 | hIAP act conf -89
COc1ccccc1N(C)S(=O)(=O)c1ccc(Cl)c(C(=O)NNC(=O)c2ccccc2O)c1	hIAP act 2.3 (no result: bIAP inh, bIAP act) | hIAP act conf inactive
CS(=O)(=O)Nc1cccc2[nH]ncc12	none
O=C(NC(=S)NNC(=O)c1ccccc1O)c1cccs1	hIAP act 2 (no result: bIAP inh, bIAP act) | hIAP act conf inactive
C[C@H](CO)N1C[C@H](C)[C@@H](CN(C)Cc2ccncc2)Oc2c(NC(=O)Cc3ccccc3)cccc2C1=O	none (no result: bIAP inh, bIAP act)
O=c1cc(-c2ccc(O)c(O)c2)oc2cc(O)cc(O)c12	hIAP block 58 (no result: bIAP inh, bIAP act) | hIAP act conf inactive
O=C(NNC(=O)c1ncc(Cl)c(Cl)c1Cl)c1ccc(F)cc1	hIAP act 2.2 (no result: bIAP inh, bIAP act) | hIAP act conf inactive
C=CCn1c(SCC(=O)NC2CC2)nnc1-c1cccc(OC)c1	hIAP block 41 (no result: bIAP inh, bIAP act) | hIAP act conf inactive
Cc1ccc(C(=O)NC(=S)NNC(=O)c2ccccc2O)cc1	hIAP act 2.4 (no result: bIAP inh, bIAP act) | hIAP act conf inactive
O=C(CN1CCN(C(=O)N2CCCCC2)CC1)Nc1ccc(F)cc1	hIAP act 2.3 | hIAP act conf -97
O=C(N/N=C/c1ccco1)c1cc(-c2ccc3ccccc3c2)n[nH]1	hIAP act 2.1 | hIAP act conf inactive
CCOC(=O)C1=C(C)N(C[C@@H]2CC[C@@H](Cc3ccc(-c4ccccc4)cc3)O2)C(=O)NC1c1cccc([N+](=O)[O-])c1 (stereo partly specified)	none (no result: hIAP act, hIAP block, bIAP inh, bIAP act)
O=C(NC(=S)NNC(=O)c1ccco1)c1ccccc1	hIAP act 2 (no result: bIAP inh, bIAP act) | hIAP act conf inactive

Assay outcomes: PubChem BioAssay, Sanford-Burnham Center for Chemical Genomics
